Screening data from PubChem.
PG9 Ab binder: PG9 antibody binding by small molecule | TR-FRET gp120-PG9 antibody binding | actives 0.43% (n = 360,000) | AID 624416 | inhibition, % at 6.7 µM; in the data active means inhibition above about 8.5%
GalR3 antagonist: antagonists of human GalR3 | inhibition, % at 3 µM | actives 0.44% (n = 360,000) | O60755 | HEK293 GalR3-CNG cAMP membrane potential fluorescence; galR3 body fused to GalR1 C-terminus;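 active means inhibition above the screen-wide average plus 3 SD, cut at about 13% in these data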;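 further: forskolin and galanin both at EC90 stimulate the cells; cAMP rise reported by CNG channel membrane potential dye signal; 0% = forskolin plus galanin with DMSO and 100% = forskolin alone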
Rev-erbA mod: modulates human Rev-erb alpha binding to DNA; P20393; Rev-erbα–FITC-DNA binding, fluorescence polarization, 90 min; activity, % at 10 µM; actives 0.79% (n = 370,000); AID 1259318;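 active means activity above about 14%, limit read from the data; passing the limit was not always enough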;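 further: 0% = DMSO wells with 35 nM protein and 100% = DMSO wells with 750 nM protein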
NR2E3 ag-1: activates human NR2E3 receptor | Q9Y5X4 | CHO-S Gal4-NCOR/VP16-NR2E3 two-hybrid, luciferase | inhibition of corepressor binding, % at 3.98 µM | actives 0.35% (n = 360,000) | AID 602229;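 active means inhibition above the mean of all tested compounds plus 3 SD, cut at about 70% in these data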;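 further: 0% = DMSO with NR2E3 transfected cells and 100% = cells lacking NR2E3 construct; higher means lower luciferase signal from less NR2E3 corepressor binding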
Target sequence (Q9Y5X4 whole entry, looked up, the tested form may be a part): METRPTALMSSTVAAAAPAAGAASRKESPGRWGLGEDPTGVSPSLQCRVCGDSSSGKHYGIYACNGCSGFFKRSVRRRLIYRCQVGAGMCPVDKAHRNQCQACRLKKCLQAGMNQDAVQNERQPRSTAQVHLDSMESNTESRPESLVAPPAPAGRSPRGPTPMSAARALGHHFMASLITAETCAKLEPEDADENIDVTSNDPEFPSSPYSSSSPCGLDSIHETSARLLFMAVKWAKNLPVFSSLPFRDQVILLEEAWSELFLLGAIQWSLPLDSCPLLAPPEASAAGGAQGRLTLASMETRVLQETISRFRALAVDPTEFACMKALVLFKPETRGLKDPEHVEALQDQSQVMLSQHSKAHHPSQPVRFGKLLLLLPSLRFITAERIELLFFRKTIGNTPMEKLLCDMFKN
NR2E3 ag-2: NR2E3 (human) agonism; GST-NR2E3/biotin-RetCOR TR-FRET, 1536-well; AID 2300; Q9Y5X4; actives 0.12% (n = 320,000); inhibition of corepressor binding, % at 4.78 µM;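 active means percent inhibition above the cutoff of mean plus 3 SD of all tested compounds, set per screening campaign, cut at about 20% in these data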;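 further: 0% = DMSO wells and 100% = biotin wells as full block of FRET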
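Material – GST-tagged NR2E3 plus biotinylated RetCOR corepressor · Quantity – NR2E3 fusion 1.35 nM · Times – 5 h incubation at 4 °C · Medium – pH 7.5 Tris-based buffer · Technique – TR-FRET, Eu(K)-anti-GST donor, streptavidin-D2 acceptor, ex 340, em 617/671 nm · Benchmarks – high control biotin, low control 0.6% DMSO · Format – 1536-well plates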
Rev-erbA confirm: Rev-erb alpha (human) modulation, hit confirmation | shares compounds with Rev-erbA mod | Rev-erb alpha FITC-DNA binding, fluorescence polarization, 90 min | activation, % at 25 µM | actives 61% (n = 3,000) | AID 1259319;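 active means activation at or above a set limit, or at least 3 SD above the negative control mean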;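 further: 0% = 35 nM protein with DMSO and 100% = 750 nM protein high control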
RORg DNA counter: counter-screen for Rev-erb alpha modulators: RORgamma DNA binding; shares compounds with Rev-erbA mod; purified RORgamma protein-FITC-DNA binding, fluorescence polarization; IC50, µM; actives 8% (n = 910); AID 1259320;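 active means Compounds whose fitted half-maximal concentration for disrupting protein-DNA binding is below 10 micromolar; the record names Rev-erb in its text, so the target is in doubt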
The depositor's hits bear a star. Hits are enriched below; roughly 1.8% of the tested compounds scored in any of these assays.

Cc1nc2ccc(S(=O)(=O)NCC(=O)N(C)Cc3ccc(F)cc3)cc2s1 was read as Rev-erbA mod -10.
`CCSC1=N/C(=C\C=C2/Oc3ccccc3N2CC)C(=O)S1` gave PG9 Ab binder -3, GalR3 antagonist -6, Rev-erbA mod 50*, NR2E3 ag-1 -40, NR2E3 ag-2 -3, Rev-erbA confirm 46* and RORg DNA counter >40.
`Cn1cccc1C(=O)N1CCN(S(=O)(=O)c2cccc3ccccc23)CC1` gave Rev-erbA mod 1.
For COC(=O)c1ccc(Cn2ccc3ccc(-c4ccc5ccn(C(=O)C6CCCCC6)c5c4)cc32)cc1 the results were Rev-erbA mod 25*, Rev-erbA confirm 34* and RORg DNA counter inactive.
`Cc1ccc(OCc2cc(C(=O)N3CCCCCCC3)no2)cc1C` gave PG9 Ab binder -1, GalR3 antagonist -2, Rev-erbA mod 6, NR2E3 ag-1 -65 and NR2E3 ag-2 4.
Screening CCN1CCCCC(NC(=O)c2ccc(F)cc2)C1=O (stereo unspecified) returned Rev-erbA mod -2.
CCC(C)(Oc1ccc(C2(c3ccc(OC(C)(CC)C(=O)O)cc3)CCCCC2)cc1)C(=O)O (stereo unspecified) was read as Rev-erbA mod 2.
For CCCCn1c(N)c(N(CC(C)C)C(=O)C2CC(=O)N(CCc3ccccc3)C2)c(=O)[nH]c1=O (stereo unspecified) the results were PG9 Ab binder -3, GalR3 antagonist 1, Rev-erbA mod 12*, NR2E3 ag-1 -2, NR2E3 ag-2 2 and Rev-erbA confirm 1.
`COCCCNC(=O)C[C@H]1C[C@@]2(C(=O)OC)C(=C[C@H](C(C)(C)C)O[C@@H]2C)N(Cc2ccco2)C1=O` gave Rev-erbA mod 6.
Screening Cn1c2ccccc2n2c(=O)c(Cl)c(-c3ccccc3)c(C#N)c12 returned PG9 Ab binder 0, GalR3 antagonist 7, Rev-erbA mod 41*, NR2E3 ag-1 -17, NR2E3 ag-2 -1, Rev-erbA confirm 33* and RORg DNA counter inactive.
O=C(CCS(=O)(=O)c1ccccc1)Nc1ccccc1-c1nc2ccccc2s1 was read as PG9 Ab binder -1, GalR3 antagonist 0, Rev-erbA mod 44*, NR2E3 ag-1 -24, NR2E3 ag-2 3, Rev-erbA confirm 40* and RORg DNA counter 2.1*.
`CC(C)(C)c1ccc(C(=O)NCC(=O)OCC(=O)c2ccc3c(c2)-c2ccccc2C3)cc1` gave PG9 Ab binder -2, GalR3 antagonist -3, Rev-erbA mod 26*, NR2E3 ag-1 1, NR2E3 ag-2 0 and Rev-erbA confirm 8.
For COC(=O)[C@]12C[C@H](CC(=O)NCCC(C)C)C(=O)N(CCc3ccc(OC)c(OC)c3)C1=C[C@H](C1CCCC1)O[C@@H]2C the results were Rev-erbA mod 13.
Screening C=CCNC(=O)/C(C#N)=C/c1ccc(C)o1 returned PG9 Ab binder 0, GalR3 antagonist -8, Rev-erbA mod -8, NR2E3 ag-1 -4 and NR2E3 ag-2 1.
Screening CC1(C(=O)N2CCC(Oc3cccnc3)CC2)CC1 returned Rev-erbA mod 3.
`CCOC(=O)C1=CN(CC)CCC1=O` gave PG9 Ab binder -3, GalR3 antagonist -6, Rev-erbA mod 25*, NR2E3 ag-1 -11 and Rev-erbA confirm -2.
Screening Cn1c(Cc2cccs2)nnc1SCC(=O)Nc1ccc2c(c1)OCO2 returned Rev-erbA mod 5.
`COC(=O)c1cc(-c2ccccc2OC)c(=O)n2c1CCC2` gave Rev-erbA mod 0.
CC(C)(C)c1ccc(S(=O)(=O)N2CCCC(C(=O)NCCN3CCC(Cc4ccccc4)CC3)C2)cc1 (stereo unspecified) was read as Rev-erbA mod -4.
COc1cc(/C=C(\C#N)c2nc3ccccc3[nH]2)cc(OC)c1O was read as PG9 Ab binder -22, GalR3 antagonist -1, Rev-erbA mod 31*, NR2E3 ag-1 -55, NR2E3 ag-2 -2, Rev-erbA confirm 46* and RORg DNA counter >40.
For O=C(N=c1ccn(-c2nc3ccccc3nc2NS(=O)(=O)c2ccc(Cl)cc2)cc1)c1cccs1 the results were PG9 Ab binder 2, GalR3 antagonist 1, Rev-erbA mod 91*, NR2E3 ag-1 -33, NR2E3 ag-2 -3, Rev-erbA confirm 33* and RORg DNA counter inactive.
Screening CCCCn1c(=O)[nH]c(=O)c2c1nc(-c1ccc(OCCC)c(OCC)c1)n2C returned PG9 Ab binder 0, GalR3 antagonist 7, Rev-erbA mod 21*, NR2E3 ag-1 -7, NR2E3 ag-2 0 and Rev-erbA confirm -6.
For Cc1ccc(C2C(C#N)=C(N)SC(N)=C2C#N)c(C)c1 the results were NR2E3 ag-1 -2 and NR2E3 ag-2 10.
COc1ccc([C@H]2CC(=O)C=C(c3cc(Cl)ccc3C)C2)cc1 was read as PG9 Ab binder 0, GalR3 antagonist -6, Rev-erbA mod -3, NR2E3 ag-1 -14 and NR2E3 ag-2 3.
`O=C(COc1ccc2ccccc2c1Br)NC(=S)Nc1cccc(CO)c1` gave PG9 Ab binder -2, GalR3 antagonist -2, Rev-erbA mod 24*, NR2E3 ag-1 -9, NR2E3 ag-2 6 and Rev-erbA confirm 21*.
Screening COc1ccc2c(c1)cc(C(=O)N[C@@H](Cc1ccccc1)C(=O)N[C@@H](C)C(=O)O)n2C returned PG9 Ab binder -1, GalR3 antagonist -3, Rev-erbA mod 28*, NR2E3 ag-1 -33, NR2E3 ag-2 1 and Rev-erbA confirm -6.
`CCOC(=O)c1c(N)sc2c1CCN(Cc1ccccc1)C2` gave Rev-erbA mod 0.
Screening CCN1CCCCC(NC(=O)c2ccc(F)c(F)c2)C1=O (stereo unspecified) returned Rev-erbA mod -3.
`C(=Cc1c[nH]c2ccccc12)c1nccc2ccccc12` gave PG9 Ab binder -2, GalR3 antagonist -5, Rev-erbA mod 25*, NR2E3 ag-1 -175 and Rev-erbA confirm 23*.
